This is an account of results in ChEMBL document CHEMBL1147131, “Investigation of the lactam side chain length necessary for optimal indenoisoquinoline topoisomerase I inhibition and cytotoxicity in human cancer cell cultures” (J Med Chem, 2007).

Calls of active or inactive are those of the source. No cut-off for these calls is given here.

Data set [1] can be described thus: Cytotoxicity against human OVCAR-3 cells. The format is cell-based.
A short description of data set [2]: Cytotoxicity against human DU145 cells. In kind it is cell-based. As to conditions: DU-145 cells.
Data set [3] deals with T1, DNA topoisomerase 1 (Homo sapiens) (UniProt P11387).
T1 sequence (whole entry): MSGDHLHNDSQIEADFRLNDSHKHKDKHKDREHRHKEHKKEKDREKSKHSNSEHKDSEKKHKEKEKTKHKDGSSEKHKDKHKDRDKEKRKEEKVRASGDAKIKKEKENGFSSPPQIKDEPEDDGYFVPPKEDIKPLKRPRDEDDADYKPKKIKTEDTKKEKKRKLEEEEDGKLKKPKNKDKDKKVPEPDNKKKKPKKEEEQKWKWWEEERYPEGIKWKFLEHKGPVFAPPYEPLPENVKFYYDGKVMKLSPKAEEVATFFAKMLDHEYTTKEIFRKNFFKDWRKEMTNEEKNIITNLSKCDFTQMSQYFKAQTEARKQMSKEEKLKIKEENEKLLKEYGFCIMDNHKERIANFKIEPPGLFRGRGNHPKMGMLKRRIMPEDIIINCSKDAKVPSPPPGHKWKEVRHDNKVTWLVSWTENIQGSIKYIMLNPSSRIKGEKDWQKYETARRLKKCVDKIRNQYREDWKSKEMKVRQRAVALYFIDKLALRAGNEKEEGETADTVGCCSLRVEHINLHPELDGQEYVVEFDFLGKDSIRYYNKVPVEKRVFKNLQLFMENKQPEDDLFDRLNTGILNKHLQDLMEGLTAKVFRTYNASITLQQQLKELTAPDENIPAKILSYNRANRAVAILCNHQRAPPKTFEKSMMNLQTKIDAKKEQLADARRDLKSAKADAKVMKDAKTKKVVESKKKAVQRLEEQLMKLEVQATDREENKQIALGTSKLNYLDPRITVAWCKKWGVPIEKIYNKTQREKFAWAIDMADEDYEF
The experiment in a line: Inhibition of human recombinant topoisomerase 1-mediated DNA cleavage after 30 mins. In short, it runs like this: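 Human recombinant Top1 purified from baculovirus. Substrate: 161 bp PvuII/HindIII fragment of pBluescript SK(−), 3′-end labeled at the HindIII site by Klenow fill-in with [α-32P]-dGTP. About 50,000 dpm per reaction, incubated with Top1 plus drug for 30 min at 22 °C. Stopped with SDS (0.5% final). Run on denaturing 16% polyacrylamide/7 M urea gels and phosphorimaged. Cleavage scored semi-quantitatively (+ scale) against the parent indenoisoquinoline.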

The nature of data set [4]: Cytotoxicity against human SN12C cells. The format is cell-based.
The nature of data set [5]: Cytotoxicity against human UACC62 cells. The format is cell-based. As to conditions: UACC-62 cells.
A short description of data set [6]: Cytotoxicity against human HCT116 cells. The format is cell-based. The settings on record: HCT-116 cells.
The next data set deals with SF-268. The experiment in a line: Cytotoxicity against human SF268 cells. In kind it is functional.
Data set [7] in a line: Cytotoxicity against human […] cells. The format is cell-based.
Data set [8] in a line: Cytotoxicity against human HOP62 cells. In kind it is cell-based. The settings on record: HOP-62 cells.

As to `Nn1c2c(c3ccccc3c1=O)C(=O)c1ccccc1-2`, the GI50 in data set [1] is greater than 50.1 µM; in data set [2] it was greater than 50.1 µM; in [4], greater than 50.1 µM; in data set [5] it was greater than 50.1 µM; in data set [6] it was greater than 50.1 µM; in the data set on SF-268 it was 28.2 µM. For the same compound, the GI50 in data set [7] was greater than 50.1 µM; in data set [8], 24.5 µM. Besides, in data set [3], the result was inactive.
For the compound `CC(C)(C)OC(=O)NCCCCCCCCCCn1c2c(c3ccccc3c1=O)C(=O)c1ccccc1-2`, the GI50 in data set [1] was greater than 100 µM; in [2], 97.7 µM; in data set [4] it was greater than 100 µM; in data set [5], 43.6 µM; in data set [6], 60.3 µM; in the data set with SF-268, 42.7 µM. Also, the values for the GI50 in data set [7] and in data set [8] were greater than 100 µM and 28.8 µM, respectively. Moreover, the result in data set [3] was inactive.
As for `NCCCCCCCCCCn1c2c(c3ccccc3c1=O)C(=O)c1ccccc1-2`, the GI50 in [1] was determined as 10.7 µM; in data set [2], 3.47 µM; in data set [4] it was 3.31 µM; in data set [5] it was 13.8 µM; in data set [6] it was 2.75 µM; in the data set on SF-268, 1.82 µM. Further, the GI50 in [7] stood at 11.7 µM; in [8], 4.79 µM. Besides, the outcome in data set [3] was inactive.
`NCCCCCn1c2c(c3ccccc3c1=O)C(=O)c1ccccc1-2`: the GI50 was found to be 0.708 µM in data set [1]; 0.347 µM in [2]; 0.398 µM in data set [4]; 1.35 µM in data set [5]; 0.2 µM in [6]; 0.871 µM in the data set on SF-268. Besides, the GI50 was 1.35 µM in data set [7] and 0.288 µM in data set [8]. For the same compound, the outcome in [3] was inactive.

One may read the GI50 as the concentration that inhibits growth by half. A higher GI50 goes with less potent growth inhibition.
